Experimental data of several laboratories.
Lines come from different studies, so protocols differ.
RPS6KA5: Ribosomal protein S6 kinase alpha-5 (RPS6KA5, Homo sapiens, UniProt O75582)
RPS6KA5 N-terminal kinase domain: Ribosomal protein S6 kinase alpha-5, N-terminal kinase domain (RPS6KA5, Homo sapiens, UniProt O75582)
RPS6KA5 C-terminal kinase domain: Ribosomal protein S6 kinase alpha-5, C-terminal kinase domain (RPS6KA5, Homo sapiens, UniProt O75582)

| Compound | target | assay | setting | quantity | result |
| --- | --- | --- | --- | --- | --- |
| Oc1cccc(-c2nc(N3CCOCC3)c3oc4ncccc4c3n2)c1 | RPS6KA5 | cell-free assay | 0.5 µM | remaining signal | 86.5% |
| N[C@@H]1CCN(c2nccc(-c3cnn4ncccc34)n2)C1 | RPS6KA5 N-terminal kinase domain | binding, competition with immobilised ligand | 1 µM | remaining binding | 94% |
| CC(=O)N1CCC(c2ccc(C(=O)NC3=NCCN3)cc2C(F)(F)F)CC1 | RPS6KA5 C-terminal kinase domain | cell-free assay, competition with immobilised ligand | 1 µM | remaining binding | 70% |
| CN(c1nccc(-c2cnn3ncccc23)n1)C1CC1 | RPS6KA5 N-terminal kinase domain | binding, competition with immobilised ligand | 1 µM | remaining binding | 100% |
| CNCc1ccc(-c2cc(-c3nc(-c4ccc(S(=O)(=O)C(C)C)cc4)cnc3N)on2)cc1 | RPS6KA5 | enzyme activity, inhibitor | 2 µM | inhibition | 0% |
| COc1ccc2cc(OCC3(C(=O)O)CN(C(=O)c4ccc(F)cc4)C3)ccc2c1 | RPS6KA5 N-terminal kinase domain | cell-free assay, competition with immobilised ligand | 1 µM | remaining binding | 100% |
| CCN(CC)c1ccc(C2=NNC(=O)CC2C)cc1[N+](=O)[O-] (stereo not drawn) | RPS6KA5 | enzyme activity, inhibitor | 10 µM | remaining activity | 83% |
| Nc1ncnc2occ(-c3ccc(NC(=O)Nc4cc(C(F)(F)F)ccc4F)cc3)c12 | RPS6KA5 N-terminal kinase domain | cell-free assay, inhibitor | 20 µM | remaining signal | 2.2% |
| COc1cc2ncnc(Nc3ccc(Oc4ccccc4)cc3C)c2cc1OC | RPS6KA5 | enzyme activity, inhibitor | 1 µM | inhibition | 2% |
| CNC(=O)c1cc(Oc2ccc(NC(=O)Nc3ccc(Cl)c(C(F)(F)F)c3)cc2)ccn1 | RPS6KA5 | enzyme activity, inhibitor | 10 µM | inhibition | 8% |
| COc1cc2c(N3CCN(C(=O)Nc4ccc(OC(C)C)cc4)CC3)ncnc2cc1OCCCN1CCCCC1 | RPS6KA5 | cell-free assay | 0.5 µM | remaining signal | 109% |
| Cc1ccc(Nc2nccc(N(C)c3ccc4c(C)n(C)nc4c3)n2)cc1S(N)(=O)=O | RPS6KA5 | enzyme activity, inhibitor | 10 µM | inhibition | 36% |
| O=C(NS(=O)(=O)c1ccc(NCC2CCOCC2)c([N+](=O)[O-])c1)c1ccc(N2CCN(Cc3ccc(C(F)(F)F)cc3-c3ccc(Cl)cc3)CC2)cc1Oc1cnc2[nH]ccc2c1 | RPS6KA5 N-terminal kinase domain | cell-free assay, competition with immobilised ligand | 1 µM | remaining binding | 97% |
| Nc1nc(NC2CCCCC2)sc1C(=O)c1ccccc1 | RPS6KA5 | enzyme activity, inhibitor | 10 µM | remaining activity | 122% |
| CC1=C(C#N)C(c2ccc3c(c2)c(NC(=O)c2ccccc2C)nn3C)C(C#N)=C(C)N1 | RPS6KA5 N-terminal kinase domain | cell-free assay, competition with immobilised ligand | 1 µM | remaining binding | 91% |
| CN(C)c1ncc(F)c(-c2cnn3ncccc23)n1 | RPS6KA5 C-terminal kinase domain | binding, competition with immobilised ligand | 1 µM | remaining binding | 89% |
| CCCS(=O)(=O)Nc1ccc(F)c(C(=O)c2c[nH]c3ncc(-c4ccc(Cl)cc4)cc23)c1F | RPS6KA5 | enzyme activity, inhibitor | 1 µM | inhibition | < 10% |
| Cc1ccc(C(=O)Nc2ccc(CN3CCN(C)CC3)c(C(F)(F)F)c2)cc1C#Cc1cnc2cccnn12 | RPS6KA5 | enzyme activity, inhibitor | 23.5 nM | remaining activity | 92% |

| Compound | target | assay | setting | quantity | result |
| --- | --- | --- | --- | --- | --- |
| CCS(=O)(=O)c1cc2cc(C[C@](O)(CC(C)(C)c3ccc(F)cc3C(N)=O)C(F)(F)F)[nH]c2cn1 | RPS6KA5 C-terminal kinase domain | cell-free assay, competition with immobilised ligand | 1 µM | remaining binding | 100% |
| CCN(CC)CCNC(=O)c1c(C)[nH]c(/C=C2\C(=O)Nc3ccc(F)cc32)c1C | RPS6KA5 | cell-free assay | 0.5 µM | remaining signal | 60.1% |
| O=C(Nc1cnn(-c2csc(C(=O)NC3COC3)c2)c1)Nc1ccccc1Cl | RPS6KA5 | enzyme activity, inhibitor | 5 µM | remaining activity | 89.5% |
| O=C1Nc2ccc(Cl)cc2C1=Cc1cc(Cl)c(O)c(Cl)c1 | RPS6KA5 | cell-free assay | 0.5 µM | remaining signal | 86.1% |
| CN(c1ncccc1CNc1nc(Nc2ccc3c(c2)CC(=O)N3)ncc1C(F)(F)F)S(C)(=O)=O | RPS6KA5 | enzyme activity, inhibitor | 1 µM | inhibition | 31.9% |
| COc1cc(Nc2cnc(C#N)c(O[C@H](C)CN(C)C)n2)ncc1-c1cnn(C)c1 | RPS6KA5 | enzyme activity, inhibitor, radiometric | 1 µM | remaining activity | 86% |
| Cc1c(NC(=O)c2cc(C(N)=O)nc3cc(F)ccc23)c(C(F)(F)F)nn1Cc1ccc(C(C)(C)C)cc1 | RPS6KA5 C-terminal kinase domain | cell-free assay, competition with immobilised ligand | 1 µM | remaining binding | 89% |
| Cc1cc(NC(=O)c2cccc3cc(-c4cccc5[nH]nc(N)c45)ccc23)ccc1F | RPS6KA5 | enzyme activity, inhibitor | 0.1 µM | activity vs control | 94% |
| C[C@@H]1CCN(c2nccc(-c3cnn4ncccc34)n2)C1 | RPS6KA5 C-terminal kinase domain | binding, competition with immobilised ligand | 1 µM | remaining binding | 100% |
| FC(F)c1nc2ccccc2n1-c1nc(N2CCOCC2)nc(N2CCOCC2)n1 | RPS6KA5 | enzyme activity, inhibitor | 10 µM | remaining activity | 89% |
| C=CC(=O)Nc1cc(Nc2nccc(Nc3cc(Cl)c(F)cc3C(C)(C)O)n2)c(OC)cc1N1CC[C@@H](N(C)C)C1 | RPS6KA5 | enzyme activity, inhibitor | 1 µM | inhibition | 26% |
| NS(=O)(=O)c1cc(NC(=O)Cc2ccccc2)ccc1Oc1cccc(Cl)c1 | RPS6KA5 N-terminal kinase domain | cell-free assay, competition with immobilised ligand | 1 µM | remaining binding | 71% |
| Oc1ccc(-c2nc(-c3ccncc3)c(-c3ccc(F)cc3)[nH]2)cc1 | RPS6KA5 | cell-free assay | 0.5 µM | remaining signal | 107% |
| Oc1cccc(-c2nc(N3CCOCC3)c3oc4ncccc4c3n2)c1 | RPS6KA5 | enzyme activity, inhibitor | 10 µM | remaining activity | 105% |
| O=C(O)[C@@H]1[C@@H](Cn2nnc3ccccc3c2=O)CC[C@H]1C(=O)c1ccc(OCCC2CCOCC2)cc1 | RPS6KA5 N-terminal kinase domain | cell-free assay, competition with immobilised ligand | 1 µM | remaining binding | 100% |
| COc1cc(Cl)c(C(=O)N[C@@H](CN[C@H]2CC[C@@H](N)CC2)Cc2ccc(C#N)cc2)cc1-c1ccc(CN[C@H](C)c2ccc(C)cc2)o1 | RPS6KA5 | enzyme activity, inhibitor | 1 µM | remaining activity | 85% |
| CC(C)(C)c1nc2c(s1)c1nc(N)ncc1c1ccc(NS(=O)(=O)c3c(F)cccc3F)c(F)c12 | RPS6KA5 | enzyme activity, inhibitor, radiometric | 1 µM | remaining activity | 95% |
| CC1CCCN1c1nccc(-c2cnn3ncccc23)n1 (stereo not drawn) | RPS6KA5 N-terminal kinase domain | binding, competition with immobilised ligand | 1 µM | remaining binding | 100% |
